Like-named read-outs stand apart in the source and are kept apart here. No end group written: not given here.
Experiments:
recombinant human HSP72 [1] = biological target: T1, recombinant human HSP72 (Homo sapiens, UniProt P0DMV8); assay: BIAcore SPR kinetic analysis of peptide binding to immobilized HSP72; settings: pH 7.4, read-out: ka (on rate)
How it was run: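 Recombinant human HSP72 dialysed into 10 mM sodium acetate pH 5.0 and covalently coupled to a CM5 chip at about 10,000 RU. Peptides were dissolved in running buffer (HBS-P pH 7.4, 2.5 mM Mg acetate, 2.5 mM ATP) and injected at 25 to 200 μM. Sensorgrams were reference-channel subtracted without regeneration, then globally fitted to a 1:1 Langmuir model and judged by Chi2 and residuals.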

recombinant human HSP72 [2] = biological target: T1, recombinant human HSP72; assay: BIAcore SPR peptide binding to high-density immobilized HSP72; settings: for binding to HSP72 (sensorgram pattern): 1 mM peptide, high HSP72 immobilization density (20,000 RU), data not shown, see reference [15]
[3] = tested on: MV transcription and genomic replication; settings: ref [15], cited from earlier work
[4] = tested on: MV RNP (parent Ed-MV and 4D variant); format: cell-based, measles virus; settings: recombinant virus with 4D-substituted motif; unpublished data
[5] = tested on: CDV transcription and genome replication; assay: CDV viral transcription and genome replication, HSP72 responsiveness; format: cell-based, canine distemper virus (Onderstepoort strain); settings: Onderstepoort CDV N protein (YSDKELL); unpublished observation
[6] = tested on: viral RNP transcriptional activity; settings: ATP-dependent association with CDV and MV RNP; ref [10]-[13]; cited from earlier work
IgG = assay: BIAcore SPR peptide binding to irrelevant ligand; settings: irrelevant ligand IgG immobilized; data not shown, see reference [15]
MV RNP-HSP72 interaction = assay: Peptide competitive inhibition of MV RNP-HSP72 interaction; format: binding, human HSP72; measles virus RNP

T1 sequence (P0DMV8 whole entry): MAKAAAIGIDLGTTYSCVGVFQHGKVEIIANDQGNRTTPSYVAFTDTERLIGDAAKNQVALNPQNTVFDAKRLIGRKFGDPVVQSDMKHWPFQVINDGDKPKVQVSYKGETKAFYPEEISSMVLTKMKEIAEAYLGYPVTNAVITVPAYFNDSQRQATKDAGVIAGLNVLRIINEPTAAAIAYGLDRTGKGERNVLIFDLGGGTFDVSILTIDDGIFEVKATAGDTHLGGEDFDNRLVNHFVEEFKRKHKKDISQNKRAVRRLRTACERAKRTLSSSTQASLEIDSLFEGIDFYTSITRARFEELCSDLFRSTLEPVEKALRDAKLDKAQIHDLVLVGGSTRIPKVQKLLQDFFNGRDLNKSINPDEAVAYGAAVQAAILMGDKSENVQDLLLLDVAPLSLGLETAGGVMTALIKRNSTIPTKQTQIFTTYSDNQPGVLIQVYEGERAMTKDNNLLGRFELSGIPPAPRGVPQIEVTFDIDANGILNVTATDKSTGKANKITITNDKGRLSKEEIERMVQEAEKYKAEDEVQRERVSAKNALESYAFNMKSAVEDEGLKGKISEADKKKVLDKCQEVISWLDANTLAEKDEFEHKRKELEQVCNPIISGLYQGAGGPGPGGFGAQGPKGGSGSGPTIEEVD

CC[C@H](C)[C@H](NC(=O)[C@@H]1CCCN1C(=O)[C@@H](NC(=O)[C@H](CC(=O)O)NC(=O)[C@@H](NC(=O)[C@@H](N)CC(=O)O)[C@@H](C)O)[C@@H](C)O)C(=O)N[C@H](C(=O)N[C@@H](Cc1ccc(O)cc1)C(=O)N[C@@H](CC(N)=O)C(=O)N[C@@H](CC(=O)O)C(=O)N[C@@H](CCCNC(=N)N)C(=O)N[C@@H](CC(N)=O)C(=O)N[C@@H](CC(C)C)C(=O)N[C@@H](CC(C)C)C(=O)N[C@@H](CC(=O)O)C(=O)O)C(C)C [N, DTDTPIVYNDRNLLD]
kon (recombinant human HSP72 [1]): 357 M⁻¹ s⁻¹ | dissociation rate from HSP72, faster in 2.5 mM than in 0.1 mM ATP (recombinant human HSP72 [2]; 400 μM N peptide, 20,000 RU HSP72, HBS-P, 2.5 mM magnesium acetate): 3 times

DTDTPIVYNDRDLLD [Peptide N4D, DTDTPIVYNDRDLLD]
kon (recombinant human HSP72 [1]): 7 M⁻¹ s⁻¹

DTDTPIVYNDRDPLD [Peptide N3P4D, DTDTPIVYNDRDPLD]
kon (recombinant human HSP72 [1]): 14 M⁻¹ s⁻¹

HSP72: 72 kDa heat shock protein; major inducible member of the 70kDa family
stimulation of viral transcriptional activity (CAT reporter) ([3]; HSP72 added by transfection, wild type MV N): 2-3 fold | response to HSP72 supplementation (CAT reporter) ([3]; N protein with C-terminal 3P4D substitutions): lack a response | response to HSP72 supplementation (CAT reporter) ([3]; N protein with C-terminal 4D substitution): lack a response | functional HSP72 responsiveness of 4D virus variant [4]: loss of functional HSP72 responsiveness | HSP72 responsiveness in viral transcription and genome replication [5]: retains HSP72 responsiveness | effect of HSP72 association on RNP [6]: increased RNP transcriptional activity

STSRHKKLMFKTEGP [p53]
binding to HSP72 (sensorgram pattern) (recombinant human HSP72 [2]): progressive rise in signal observed over time | signal over bulk shift on IgG (IgG): signal over bulk shift was not observed

YGSLPQKAQRPQDEN [MBP]
binding to HSP72 (sensorgram pattern) (recombinant human HSP72 [2]): identical sensorgrams were obtained with 1 mM peptide solution and flow channels containing no ligand or flow channels containing either HSP72 or irrelevant protein (i.e., IgG) as ligand | inhibition of RNP binding to HSP72 (MV RNP-HSP72 interaction; 400 μM peptide, MV RNP representing 1 nM N protein, maximal sensorgram response): 18% | level of inhibition of RNP-HSP72 binding, comparison (MV RNP-HSP72 interaction; 400 mM (so in the source) MBP peptide vs 5 μM N peptide): comparable to that using only 5 μM N peptide

Source: publication PMC248471 (Biological Procedures Online, 2003)
